# This excerpt belongs to a sample that is enriched for hits.
# Pyk2 oligo antag: Pyk2 (human) oligomerization antagonism. Q293 cells, Pyk2 FERM NanoBiT luminescence; active compounds read low. hit rate 0.83% among 99,000. AID 1347419. Q14289. z-score (the deposit names both 25 µM and 10 µM);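 active = Z-score of -3 or lower, scaled per plate to the spread of control and sample wells; inactive = z-score above -3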;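 also: negative z-score means lost luminescence so less FERM oligomerization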
# Target sequence (Q14289 whole entry, looked up): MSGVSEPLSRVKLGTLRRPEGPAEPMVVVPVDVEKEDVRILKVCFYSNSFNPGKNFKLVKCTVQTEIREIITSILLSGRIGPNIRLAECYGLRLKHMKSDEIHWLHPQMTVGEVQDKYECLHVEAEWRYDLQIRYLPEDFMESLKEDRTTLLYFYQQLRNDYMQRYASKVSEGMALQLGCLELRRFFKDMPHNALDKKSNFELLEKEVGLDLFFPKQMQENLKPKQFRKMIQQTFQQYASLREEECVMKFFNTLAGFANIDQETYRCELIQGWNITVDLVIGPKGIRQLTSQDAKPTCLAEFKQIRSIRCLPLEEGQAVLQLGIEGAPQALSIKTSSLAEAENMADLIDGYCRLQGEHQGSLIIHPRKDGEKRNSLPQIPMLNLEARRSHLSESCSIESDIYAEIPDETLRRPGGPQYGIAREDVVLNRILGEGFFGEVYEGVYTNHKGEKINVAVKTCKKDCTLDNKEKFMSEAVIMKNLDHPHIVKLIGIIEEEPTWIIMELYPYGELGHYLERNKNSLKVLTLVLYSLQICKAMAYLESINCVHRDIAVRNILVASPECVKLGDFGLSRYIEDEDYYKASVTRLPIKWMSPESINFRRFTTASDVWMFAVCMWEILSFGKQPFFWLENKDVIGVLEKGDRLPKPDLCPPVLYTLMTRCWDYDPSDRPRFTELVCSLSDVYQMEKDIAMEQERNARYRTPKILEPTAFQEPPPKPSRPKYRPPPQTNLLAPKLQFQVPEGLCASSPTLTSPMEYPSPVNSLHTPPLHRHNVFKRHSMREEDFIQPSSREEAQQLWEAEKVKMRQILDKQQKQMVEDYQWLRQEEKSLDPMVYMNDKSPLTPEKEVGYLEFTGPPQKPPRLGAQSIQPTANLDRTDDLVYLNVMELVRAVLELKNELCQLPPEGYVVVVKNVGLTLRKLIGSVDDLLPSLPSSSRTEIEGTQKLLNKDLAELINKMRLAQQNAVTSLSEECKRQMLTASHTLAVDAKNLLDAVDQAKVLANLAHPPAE
# HCT116 bCat-KO: beta-catenin-lacking colon tumor cell growth suppression | hit rate 1.5% among 140,000 | AID 818 | HCT116 beta-catenin knockout viability, CellTiter-Glo, 60 h; active compounds read low | viability, % at 10 µM;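 active = viability at or under a set limit, the compound median less 4 SD, cut at about 6% in these data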
# HUVEC inhibit: inhibitors of human endothelial cell proliferation | HUVEC proliferation, CellTiter-Glo luminescence, 72 h; active compounds read low | viability, % at 10 µM (by protocol) | hit rate 1.1% among 86,000 | AID 648;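 active = viability at or below 30%; inactive = viability above 30%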
# H69AR inhibit: blocks growth of human H69AR lung tumor cells. hit rate 6% among 85,000. viability, % at 10 µM. H69AR lung tumor viability, ATP luminescence, 72 h; active compounds read low. AID 598;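 active = viability at or below 40%; inactive = viability above 40%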;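 also: multidrug resistant small cell line overexpressing MRP-1 efflux transporter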
# HCT116 PTEN-null: suppresses growth of cells with PTEN deletion; HCT116 PTEN-null viability, CellTiter-Glo, 60 h; active compounds read low; viability, % at 10 µM; hit rate 1.2% among 140,000; AID 827;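 active = viability at or below a set limit, 4 SD under the median of all tested compounds, cut at about 3.7% in these data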;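 also: PTEN knockout HCT116 line with beta catenin targeted HCT116 as companion control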
# Lung fibro prol: blocks proliferation of human lung fibroblasts; LL 47 human lung fibroblast viability, ATP luminescence; active compounds read low; viability, % at 10 µM; hit rate 1.1% among 85,000; AID 719;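 active = viability at or below 50% in the single dose screen; inactive = viability above 50%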;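 also: compound exposure lasted 72 h before the ATP readout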
#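 Material: human lung fibroblast line LL 47, low passage; Evaluation: viability percentage against median untreated-cell control; Buffer or medium: 15% FBS in IMEM; Incubation: 72 h compound exposure at 37 °C after overnight plating; Dosing: 0.1% DMSO in all compound wells; Measured by: CellTiter-Glo luminescence.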
# Numbers stand for hits; n = inactive; x = no result given.
SMILES,Pyk2 oligo antag,HCT116 bCat-KO,HUVEC inhibit,H69AR inhibit,HCT116 PTEN-null,Lung fibro prol
CCOC(=O)c1cc2sc(C)cc2n1CC(=O)N(CC)CC,n,n,n,n,n,n
Cc1cc2nc(/N=C(\N)NC(=O)N3c4ccccc4Sc4ccccc43)nc(C)c2cc1C,x,n,x,x,n,x
Cc1cc(NC(=O)CSc2nc3ccccc3c(=O)n2-c2ccccc2)no1,n,n,x,x,n,x
Oc1c(N=Nc2ccccn2)ccc2ccccc12,n,1.8,x,x,2.0,x
CC(NC(=O)c1ccc(F)cc1)c1nc2ccccc2n1Cc1ccccc1F (stereo unspecified),n,n,n,38.0,n,n
CCOC(=O)N1CCC(n2c(=S)[nH]c3cc(OC)c(OC)cc3c2=O)CC1,n,n,n,33.8,n,n
COc1ccc(C)cc1S(=O)(=O)N1c2ccccc2CC1C (stereo unspecified),n,n,n,n,n,n
Cc1cc(C(=O)CSc2nc3ccccc3c(=O)n2C)c(C)n1Cc1ccc2c(c1)OCO2,n,n,23.9,24.9,n,n
Cc1c(NC(=O)c2cc3nc(-c4ccc(Cl)cc4)cc(C(F)(F)F)n3n2)c(=O)n(-c2ccccc2)n1C,n,n,n,18,n,n
COc1cc(S(=O)(=O)N2CCN(c3ccc(F)cc3)CC2)ccc1Cl,-3.3,n,x,x,n,x
Cc1cc2nc(-c3ccc(SCC(=O)N4CCOCC4)nc3)[nH]c2cc1C,n,n,n,28,n,n
CCOc1ccc(N(CC(=O)NC2CCCCC2)C(=O)CSc2nnc(COc3ccccc3)o2)cc1,n,n,n,36,n,n
Cc1cc(C(=O)Nc2nc3ccc(S(C)(=O)=O)cc3s2)c(C)o1,n,n,n,n,n,46
CC(C)CC(=O)NC(=S)N1CCN(c2ccc([N+](=O)[O-])cc2Cl)CC1,x,n,x,x,n,x
Cc1ccc(NCN2C(=O)C3C4C=CC(C4)C3C2=O)cc1 (stereo unspecified),n,n,n,n,n,n
CCOc1ccc(-n2c(SCC(=O)Nc3cc(C)on3)nnc2-c2c[nH]c3ccccc23)cc1,n,n,n,27.3,n,n
Cc1ccc(-n2c(C)cc(C3N=C(N)Nc4nc5ccccc5n43)c2C)c(C)c1 (stereo unspecified),n,n,16,33,n,n
O=c1[nH]c(=O)n(Cc2ccccc2)c2nc(-c3ccco3)cc(C(F)(F)F)c12,n,n,n,31.1,n,n
COc1ccccc1CN(Cc1cc2cc(C)ccc2[nH]c1=O)Cc1nnnn1Cc1ccco1,n,n,n,37.7,n,n
NC(=O)C1CCCN(C(=S)Nc2cccc3ccccc23)C1 (stereo unspecified),n,n,x,x,n,x
CC(=O)Nc1nc2ccccc2n1CCOc1ccccc1,n,n,n,n,n,n
Cc1nc(N2CCC(C)CC2)c2nnn(Cc3ccccc3)c2n1,n,n,n,n,n,n
CCC(C)c1ccc(NC(=O)COc2c(F)c(F)c(C(F)(F)F)c(F)c2F)cc1 (stereo unspecified),n,n,x,x,n,x
Cc1cc(Oc2ccccc2)nc(NCc2ccccc2)n1,n,n,n,n,n,n
Cc1c(C(=O)Nc2ccccc2-c2ccccc2)cccc1[N+](=O)[O-],n,n,x,x,n,x
SMILES,Pyk2 oligo antag,HCT116 bCat-KO,HUVEC inhibit,H69AR inhibit,HCT116 PTEN-null,Lung fibro prol
O=C(O)C1CC=CCC1C(=O)NCc1ccc2c(c1)OCO2 (stereo unspecified),n,n,n,n,n,x
O=C(/C=C/c1ccc(F)cc1)c1ccccc1Br,x,2.6,x,x,2.2,x
CCOc1ccc(C(=O)NC(=S)Nc2ncccc2C)cc1[N+](=O)[O-],x,2.8,x,x,3.3,x
COc1ccc(OCCn2c(NC(=O)c3ccco3)nc3ccccc32)cc1,n,n,n,39,n,n
c1ccc(-c2nnc3sc(-c4ccncc4)nn23)cc1,n,n,n,n,n,n
CCc1ccc(OCC(=O)NC(NC(=S)Nc2ccccc2)C(Cl)(Cl)Cl)cc1 (stereo unspecified),n,2.4,x,x,n,x
CCOC(=O)c1c(NC(=O)C(=O)N/N=C/c2ccccc2O)sc2c1CCCCC2,n,n,x,x,n,x
